NSD2 inh = inhibitors of human histone methyltransferase NSD2 | NSD2 peptide methylation, AlphaScreen, 120 min | inhibition, % at 12.5 µM | 310,000 compounds, 0.54% hits; in the data active = inhibition above about 50%
Casp6 inh = blocks human caspase-6 cleavage activity. P55212. purified caspase-6, Z-VEID-R110 cleavage fluorescence. inhibition, % at 12.5 µM. 350,000 compounds, 0.53% hits. AID 686996;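 active = mean inhibition across replicates at least about 35%, with every replicate also reaching that limit, limit read from the data; inconclusive = only one of the two criteria met; inactive = neither criterion met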;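 also: 0% = median of neutral control wells and 100% = no fluorescence left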
Wnt bcat act = Wnt/beta-catenin pathway activation | Wnt/beta-catenin reporter cell assay, activator, plate reader | activation, % at 9.35 µM | 300,000 compounds, 1.2% hits; in the data active = activation above about 30%, passing the limit was not always enough; inconclusive = no clear call, values can overlap the other calls;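 also: 0% = neutral control wells and 100% = positive control wells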
MITF TRPM1 HTS = MITF TRPM1 promoter activation in melanoma cells; SK-MEL-5 TRPM1-promoter luciferase, 24 h; % of positive control, neutral wells = 0; activation, % at 12.5 µM; 300,000 compounds, 0.75% hits; AID 588334;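 active = mean activation of at least 80% with every replicate also reaching 80%; inconclusive = mean reaches 80% but some replicate falls short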;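 also: 0% = neutral control wells and 100% = parthenolide positive control wells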
XiGFP reactiv = reactivates the inactive X chromosome in mouse fibroblasts. XiGFP mouse fibroblasts, % GFP-positive cells imaging, 3 d; cells co-treated with 5-aza-dC sensitizer; scaled so ellipticine positive control = 100%. 360,000 compounds, 0.055% hits. activation, % at 7.58 µM. AID 743238;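 active = mean normalized replicate activation at least 10% and every replicate at or above 10%; inconclusive = only one of the two criteria met; inactive = mean below 10% and not all replicates reach 10%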;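 also: 0% = median of on-plate neutral control wells and 100% = ellipticine 6 µM median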
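Material: XiGFP fibroblasts, SV40-immortalized. Buffer or medium: DMEM plus 5-aza-dC sensitizer. Compound: single concentration per compound, delivered by pin transfer. Times: 3 days compound exposure. Controls: ellipticine 6 µM.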
esBAF inh = inhibitors of esBAF chromatin remodeling in mouse ES cells; Bmi1-luciferase knock-in reporter, 24 h; 100% = twice the neutral-well signal; reporter increase, % at 12.5 µM; 350,000 compounds, 2% hits; in the data active = activation above about 40%; inconclusive = no clear call, values can overlap the other calls;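 also: 0% = median of the plate's neutral control wells and 100% = double that signal; a rise in the Bmi1 reporter signal indicates esBAF inhibition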
* = called active by the depositor; ? = inconclusive; nt = no result shown. Only some compounds are listed: those with a hit (about 3% of all), similar ones and a draw of the others.

SMILES	NSD2 inh	Casp6 inh	Wnt bcat act	MITF TRPM1 HTS	XiGFP reactiv	esBAF inh
COC(=O)C(Cc1ccc(O)cc1)NC(=O)c1ccc2c(c1)OCCO2 (stereo not drawn)	-1	-1	10	19	0	55*
COc1ccc(-c2nnc(SCC(=O)N3CCCC3)o2)cc1	2	1	9	36	0	45*
Cc1ccc(NC(=O)c2nnn(-c3cc(C)cc(C)c3)c2N)cc1	-1	nt	31*	nt	nt	49*
O=C(NC(C(=O)c1ccccc1)c1ccccc1)c1ccccc1 (stereo not drawn)	-1	1	-2	41	0	41*
Clc1nc2ccccc2cc1-c1nnn(-c2ccccc2)n1	nt	0	27	nt	0	62*
Cc1ccc2c(c1)c1nc3ccccc3nc1n2CCN1CCOCC1	-26	nt	nt	nt	nt	60*
CCC(=O)Nc1cc(C(=O)OCC(=O)c2ccccc2)ccc1C	1	nt	35*	77	0	nt
Cc1ccc(NC(=O)c2cc3c(s2)CCCC3)cc1	-2	2	61*	148*	0	?
CC1CN(Cc2csc(-c3ccc(Cl)cc3)n2)CC(C)O1 (stereo not drawn)	1	3	3	21	0	47*
COc1cc(/C=N/NC(=O)c2cccc([N+](=O)[O-])c2)ccc1OCc1ccccc1	-1	23	11	?	nt	43*
C[C@H]1CN([C@@H](C)CO)C(=O)c2cccc(NC(=O)CCCCCC(=O)Nc3ccccc3N)c2O[C@H]1CN(C)Cc1ccc(C(F)(F)F)cc1	nt	-1	nt	nt	-1	nt
C[C@H]1CN([C@@H](C)CO)C(=O)c2cccc(NC(=O)C3CCCCC3)c2O[C@H]1CN(C)Cc1ccc(-c2ccccc2)cc1	nt	nt	nt	nt	0	1
CO[C@H]1CN(C)C(=O)c2cc(NC(=O)c3ccccc3)ccc2OC[C@@H](C)N(C(=O)C2CC2)C[C@H]1C	nt	-1	nt	nt	0	-3
Cc1ccc(S(=O)(=O)Nc2cccc(-c3ccc(N4CCCCCC4)nn3)c2)cc1C	0	-3	13	58	0	46*
CCOC(=O)c1ccc(N2Cc3ccccc3C2=NC(=O)c2ccncc2)cc1	-2	-1	46*	102*	0	nt
O=C(C[C@@H]1C[C@H]2c3cc(NC(=O)Nc4ccccc4F)ccc3O[C@H]2[C@@H](CO)O1)NCc1ccc2c(c1)OCO2	nt	nt	nt	nt	0	nt
COc1cccc(NC2=C(NCCO)C(=O)c3ccccc3C2=O)c1	25	10	0	-14	0	-57
COc1ccc(CN2CC3(CCN(Cc4ccccn4)CC3)c3c(n(C)c4cc(OC)ccc34)[C@H]2CO)cc1	nt	nt	nt	nt	0	nt
CN(C)CCCNC(=O)C[C@H]1C=C[C@H](NS(=O)(=O)c2ccccc2)[C@@H](CO)O1	nt	0	nt	nt	0	0
O=C1CCCCn2cc(nn2)COC[C@@H](c2ccccc2)N1	nt	nt	nt	nt	0	nt
Brc1ccc(-c2noc(C3CCCCC3)n2)cc1	nt	-2	56*	58	0	nt
CNC[C@@H]1Oc2ccc(NC(=O)Nc3cccc4ccccc34)cc2C(=O)N([C@H](C)CO)C[C@H]1C	nt	4	nt	nt	-1	-1
CS(=O)(=O)Nc1ccc2c(c1)[C@H]1C[C@H](CC(=O)O)O[C@@H](CO)[C@H]1O2	nt	5	nt	nt	0	nt
CCOC(=O)c1c(C)[nH]c(C=Nc2ccc(OC)cc2)c1O	5	nt	2	64	nt	?
Cc1ccc(N2C(=O)c3cccc4c([N+](=O)[O-])ccc(c34)C2=O)c2cccnc12	nt	0	41*	-74	10	-18
SMILES	NSD2 inh	Casp6 inh	Wnt bcat act	MITF TRPM1 HTS	XiGFP reactiv	esBAF inh
O=C(/C=C/c1ccccc1Cl)NCc1ccccc1	4	nt	-5	39	nt	53*
COCc1cn(CC[C@H]2CC[C@@H](NC(=O)Nc3ccc(Cl)cc3)[C@@H](CO)O2)nn1	nt	-1	nt	nt	-1	-1
Cc1cccc(S(=O)(=O)N[C@H]2CC[C@@H](CCNC(=O)CCN3CCCCC3)O[C@H]2CO)c1	nt	1	nt	nt	0	-4
CCOC(=O)c1ccc(NC(=O)C23CCC(C)(C(=O)O2)C3(C)C)cc1 (stereo not drawn)	-5	nt	nt	46	nt	55*
CC(=O)N1C[C@@H]2C(c3ccc(Br)cc3)[C@H](C1)N2CC(F)(F)F (stereo partly drawn)	nt	nt	nt	nt	0	nt
Cc1ccc(OCCOc2c(Cl)cc(Cl)cc2Cl)c([N+](=O)[O-])n1	-2	nt	nt	nt	nt	nt
N=C1/C(=C/c2ccc(Br)o2)C(=O)N=C2SC(CC(=O)N3CCCC3)=NN12	39	0	-1	-8	0	-2
O=C(Nc1ccccc1)OCc1cc(-c2ccccc2Cl)on1	21	nt	nt	65	nt	50*
N#C/C(=C/c1ccc(-c2ccccc2)o1)c1nc(-c2cccs2)cs1	-1	1	nt	-9	77*	nt
O=C(C=NNc1ccccc1)c1ccccc1	4	12	58*	52	0	-45
O=C(Nc1cccc(F)c1)N1CC(=O)N2[C@H](C1)[C@H](c1ccc(-c3ccccc3)cc1)[C@@H]2CO	nt	0	nt	nt	0	nt
O=S(=O)(c1ccccc1)N1C[C@@H]2N[C@H](C1)C2c1ccc(/C=C/c2ccccc2)cc1 (stereo partly drawn)	nt	-2	nt	nt	0	nt
CCCCOc1ccc(C(=O)O)cc1	nt	nt	-2	4	nt	1
O=C(Nc1cccc2cccnc12)c1ccc(Cl)cc1	-2	1	5	nt	0	45*
C[C@H]1CN([C@@H](C)CO)S(=O)(=O)c2ccc(-c3ccc(F)cc3)cc2O[C@H]1CN(C)C(=O)C1CC1	nt	nt	nt	nt	0	0
COc1ccc2c3c(n(C)c2c1)[C@H](CO)N(CC1CC1)CC31CN(C(=O)c2ccc(F)cc2)C1	nt	nt	nt	nt	0	nt
CCN(CC(=O)Nc1c(F)cccc1F)C(=O)/C=C/c1ccc2ccccc2n1	6	47*	-6	6	0	8
COC(=O)Cn1c(=NC(=O)c2ccc(OC)c(OC)c2)sc2cc(OC)ccc21	-2	0	-7	-10	0	nt
N/C(Cc1ccc([N+](=O)[O-])cc1)=N\OC(=O)c1ccccc1Br	1	nt	5	2	0	10
COc1ccc(OC)c(NC(=O)c2cc3ccccc3cc2OC)c1	-1	2	3	29	0	13
O=C(NC1CCCCCC1)c1cc2c(=O)n3ccccc3nc2s1	2	2	11	91*	0	45*
c1ccc2c(c1)COc1c3cc4c(cc3nn1-2)OCO4	nt	-1	0	nt	0	25
CC(/C=C/c1ccccc1)=N\Nc1ccccc1[N+](=O)[O-]	0	1	5	42	0	44*
Nc1ccc(C(=O)N/N=C/c2cn(Cc3ccccc3)c3ccccc23)cc1	-2	-3	3	-2	0	4
CCOC(=O)c1c(-c2ccc(Cl)cc2)csc1/N=C/C1C(=O)CC(C)(C)CC1=O	0	nt	nt	nt	nt	nt
CO[C@@H]1CN(C)C(=O)c2cc(NC(=O)Nc3ccc(C(F)(F)F)cc3)ccc2OC[C@@H](C)NC[C@@H]1C	nt	-2	nt	nt	0	0
CC(=O)N1CC(=O)N2[C@H](CO)[C@@H](c3ccc(-c4ccccc4)cc3)[C@@H]2C1	nt	nt	nt	nt	1	nt

Source: PubChem BioAssay (Broad Institute)
